Legend:
[1] = Inhibition of Influenza B virus (B/Perth/211/2001) recombinant neuraminidase E197 mutant expressed in Sf21 insect cells after 60 mins by MUNANA based assay
How it was run: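 The enzyme source was virus grown in cell culture and solubilized in 1% CHAPS (final), then titrated to give similar fluorescence. Inhibitor (serial log10 dilutions in water, 0.01–10000 nM; one inhibitor 0.01–10000 μM) was added together with 100 μM MUNANA, with no preincubation. Fluorescence was read every minute for 60 min without stop solution. […] Duplicates.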

[2] = Inhibition of Influenza B virus (B/Perth/211/2001) recombinant neuraminidase E197 mutant expressed in Sf21 insect cells preincubated for 30 mins measured after 60 mins by MUNANA based assay
How it was run: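 Virus detergent extract (1% CHAPS final, titrated to similar fluorescence) was preincubated for 30 min with inhibitor (serial log10 dilutions in water, 0.01–10000 nM; one inhibitor 0.01–10000 μM). 100 μM MUNANA was then added and fluorescence read every minute for 60 min without stop solution. […] Duplicates.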

Compound	IC50 [1]	Ki [1]	IC50 [2]	Ki [2]
O=C(O)C1(F)O[C@H]([C@H](O)[C@H](O)CO)[C@H](O)[C@@H](O)C1F (some centres not stated)	19400 nM	–	–	–
CCOC(=O)C1=C[C@@H](OC(CC)CC)[C@H](NC(C)=O)[C@@H](N)C1 [OSELTAMIVIR]	660 nM	84 nM	–	–
CCC(CC)[C@H](NC(C)=O)[C@@H]1[C@H](O)[C@@H](C(=O)O)C[C@H]1NC(=N)N [PERAMIVIR ANHYDROUS]	75.2 nM	8.3 nM	41.5 nM	8.2 nM
